Assay results reported in ChEMBL document CHEMBL1153561, “Staphylococcus aureus clinical isolate with high-level methicillin resistance with an lytH mutation caused by IS1182 insertion” (2008).
Converted amounts (≈) assume the structure as drawn.

Tests used:
Assay type in all cases: functional
Staphylococcus aureus [1] = experiment: Antibacterial activity against high-level methicillin-resistant Staphylococcus aureus SRM1648 harboring inactive lytH gene and active llm gene after 24 hrs by serial twofold dilution method; settings: SRM1648, 24 h
How it was run: (§1)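 Agar dilution MIC: tryptic soy agar plates carried serial twofold dilutions of antibiotic. Overnight tryptic soy broth cultures were diluted to about 10⁶ CFU/ml, and 1 μl of each suspension was spotted onto the plates. Plates were incubated 24 h at 37°C, then MICs were scored.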

Staphylococcus aureus [2] = experiment: Antibacterial activity against high-level methicillin-resistant Staphylococcus aureus SRM1663 harboring inactive lytH gene and active llm gene after 24 hrs by serial twofold dilution method; settings: SRM1663, 24 h; how it was run: as §1
Staphylococcus aureus [3] = experiment: Antibacterial activity against high-level methicillin-resistant Staphylococcus aureus SRM1832 harboring inactive lytH and inactive llm gene after 24 hrs by serial twofold dilution method; settings: SRM1832, 24 h; how it was run: as §1
Staphylococcus aureus [4] = experiment: Antibacterial activity against high-level methicillin-resistant Staphylococcus aureus SRM551 harboring active lytH and llm gene after 24 hrs by serial twofold dilution method; settings: SRM551, 24 h; how it was run: as §1
Staphylococcus aureus [5] = experiment: Antibacterial activity against high-level methicillin-resistant Staphylococcus aureus SRM1825 harboring inactive lytH and inactive llm gene after 24 hrs by serial twofold dilution method; settings: SRM1825, 24 h; how it was run: as §1
Staphylococcus aureus [6] = experiment: Antibacterial activity against high-level methicillin-resistant Staphylococcus aureus SRM1816 harboring inactive lytH and inactive llm gene after 24 hrs by serial twofold dilution method; settings: SRM1816, 24 h; how it was run: as §1
Staphylococcus aureus [7] = experiment: Antibacterial activity against high-level methicillin-resistant Staphylococcus aureus SR-17164 harboring inactive lytH gene and active llm gene after 24 hrs by serial twofold dilution method; settings: SR17164, 24 h; how it was run: as §1
Staphylococcus aureus [8] = experiment: Antibacterial activity against high-level methicillin-resistant Staphylococcus aureus SRM563 harboring active lytH gene and inactive llm gene after 24 hrs by serial twofold dilution method; settings: SRM563, 24 h; how it was run: as §1
Staphylococcus aureus [9] = experiment: Antibacterial activity against high-level methicillin-resistant Staphylococcus aureus SR-17164 harboring lytH::IS1182 gene after 24 hrs by serial twofold dilution method; settings: SR17164, 24 h; how it was run: as §1
Staphylococcus aureus [10] = experiment: Antibacterial activity against low-level methicillin-resistant Staphylococcus aureus SR-20137 after 24 hrs by serial twofold dilution method; settings: SR20137, 24 h; how it was run: as §1
Staphylococcus aureus [11] = experiment: Antibacterial activity against methicillin-resistant Staphylococcus aureus SRM1665 containing pSR108 harboring deletion in rel-lytH region after 24 hrs by serial twofold dilution method; settings: SRM1665, 24 h
Staphylococcus aureus [12] = experiment: Antibacterial activity against low-level methicillin-resistant Staphylococcus aureus SR-20202 after 24 hrs by serial twofold dilution method; settings: SR20202, 24 h; how it was run: as §1
Staphylococcus aureus [13] = experiment: Antibacterial activity against methicillin-resistant Staphylococcus aureus SRM1664 containing pSR100 harboring deletion in rel-lytH region after 24 hrs by serial twofold dilution method; settings: SRM1664, 24 h
Staphylococcus aureus [14] = experiment: Antibacterial activity against methicillin-resistant Staphylococcus aureus SRM2151 containing pSR108 harboring deletion in rel-lytH region after 24 hrs by serial twofold dilution method; settings: SRM2151, 24 h
Staphylococcus aureus [15] = experiment: Antibacterial activity against high-level methicillin-resistant Staphylococcus aureus SR-17164 harboring intact lytH gene after 24 hrs by serial twofold dilution method; settings: SR17164, 24 h; how it was run: as §1
Staphylococcus aureus [16] = experiment: Antibacterial activity against methicillin-resistant Staphylococcus aureus SRM2149 containing pSR108 harboring deletion in rel-lytH region after 24 hrs by serial twofold dilution method; settings: SRM2149, 24 h
Staphylococcus aureus [17] = experiment: Antibacterial activity against low-level methicillin-resistant Staphylococcus aureus SR-20118 after 24 hrs by serial twofold dilution method; settings: SR20118, 24 h; how it was run: as §1
Staphylococcus aureus [18] = experiment: Antibacterial activity against low-level methicillin-resistant Staphylococcus aureus SR-20280 after 24 hrs by serial twofold dilution method; settings: SR20280, 24 h; how it was run: as §1
Staphylococcus aureus [19] = experiment: Antibacterial activity against high-level methicillin-resistant Staphylococcus aureus SRM1648 with deltarel-lytH region after 24 hrs by serial twofold dilution method; settings: SRM1648, 24 h; how it was run: as §1
Staphylococcus aureus [20] = experiment: Antibacterial activity against low-level methicillin-resistant Staphylococcus aureus SR-17238 after 24 hrs by serial twofold dilution method; settings: SR17238, 24 h; how it was run: as §1
Staphylococcus aureus [21] = experiment: Antibacterial activity against methicillin-resistant Staphylococcus aureus SRM2150 containing pSR108 harboring deletion in rel-lytH region after 24 hrs by serial twofold dilution method; settings: SRM2150, 24 h
Staphylococcus aureus [22] = experiment: Antibacterial activity against high-level methicillin-resistant Staphylococcus aureus SR-17164 with lytH gene inactivated by insertion sequence IS1182 measured after 24 hrs by serial twofold dilution method; settings: SR17164, 24 h; how it was run: as §1
Staphylococcus aureus [23] = experiment: Antibacterial activity against methicillin-resistant Staphylococcus aureus SRM2148 containing pSR108 harboring deletion in rel-lytH region after 24 hrs by serial twofold dilution method; settings: SRM2148, 24 h

Q: What does the source list for Cc1nnc(SCC2=C(C(=O)O)N3C(=O)[C@@H](NC(=O)Cn4cnnn4)[C@H]3SC2)s1 [CEFAZOLIN]?
A: MIC (Staphylococcus aureus [1]): 400 µg/mL (≈ 880 µM); MIC (Staphylococcus aureus [2]): 400 µg/mL (≈ 880 µM); MIC (Staphylococcus aureus [3]): 200 µg/mL (≈ 440 µM); MIC (Staphylococcus aureus [4]): 200 µg/mL (≈ 440 µM); MIC (Staphylococcus aureus [5]): 200 µg/mL (≈ 440 µM); MIC (Staphylococcus aureus [6]): 100 µg/mL (≈ 220 µM); MIC (Staphylococcus aureus [7]): 400 µg/mL (≈ 880 µM); MIC (Staphylococcus aureus [8]): 12.5 µg/mL (≈ 27.5 µM)

Q: What does the source list for COc1cccc(OC)c1C(=O)N[C@@H]1C(=O)N2[C@@H]1SC(C)(C)[C@@H]2C(=O)O [METHICILLIN]?
A: MIC (Staphylococcus aureus [9]): 1600 µg/mL (≈ 4210 µM); MIC (Staphylococcus aureus [10]): 12.5 µg/mL (≈ 32.9 µM); MIC (Staphylococcus aureus [11]): 25 µg/mL (≈ 65.7 µM); MIC (Staphylococcus aureus [12]): 25 µg/mL (≈ 65.7 µM); MIC (Staphylococcus aureus [1]): 1600 µg/mL (≈ 4210 µM); MIC (Staphylococcus aureus [2]): 1600 µg/mL (≈ 4210 µM); MIC (Staphylococcus aureus [13]): 6.3 µg/mL (≈ 16.6 µM); MIC (Staphylococcus aureus [14]): 6.3 µg/mL (≈ 16.6 µM); MIC (Staphylococcus aureus [3]): 800 µg/mL (≈ 2100 µM); MIC (Staphylococcus aureus [15]): 800 µg/mL (≈ 2100 µM); MIC (Staphylococcus aureus [16]): 25 µg/mL (≈ 65.7 µM); MIC (Staphylococcus aureus [4]): 800 µg/mL (≈ 2100 µM); MIC (Staphylococcus aureus [17]): 12.5 µg/mL (≈ 32.9 µM); MIC (Staphylococcus aureus [18]): 6.3 µg/mL (≈ 16.6 µM); MIC (Staphylococcus aureus [19]): 1600 µg/mL (≈ 4210 µM); MIC (Staphylococcus aureus [20]): 6.3 µg/mL (≈ 16.6 µM); MIC (Staphylococcus aureus [21]): 50 µg/mL (≈ 131 µM); MIC (Staphylococcus aureus [22]): 1600 µg/mL (≈ 4210 µM); MIC (Staphylococcus aureus [5]): 400 µg/mL (≈ 1050 µM); MIC (Staphylococcus aureus [6]): 100 µg/mL (≈ 263 µM); MIC (Staphylococcus aureus [7]): 1600 µg/mL (≈ 4210 µM); MIC (Staphylococcus aureus [23]): 12.5 µg/mL (≈ 32.9 µM); MIC (Staphylococcus aureus [8]): 12.5 µg/mL (≈ 32.9 µM)

Q: Which MIC (Staphylococcus aureus [9]) does the source give for C[C@@H](O)[C@H]1C(=O)N2C(C(=O)O)=C(SCCNC=N)C[C@H]12 [IMIPENEM ANHYDROUS] here?
A: 100 µg/mL (≈ 334 µM)

Q: What about the MIC (Staphylococcus aureus [1]) of the same compound?
A: 100 µg/mL (≈ 334 µM)

Q: And the MIC (Staphylococcus aureus [2])?
A: 100 µg/mL (≈ 334 µM)

Q: What about the MIC (Staphylococcus aureus [3]) of the same compound?
A: 50 µg/mL (≈ 167 µM)

Q: What about the MIC (Staphylococcus aureus [15]) of the same compound?
A: 50 µg/mL (≈ 167 µM)

Q: What about the MIC (Staphylococcus aureus [4]) of the same compound?
A: 50 µg/mL (≈ 167 µM)

Q: And the MIC (Staphylococcus aureus [19])?
A: 50 µg/mL (≈ 167 µM)

Q: What about the MIC (Staphylococcus aureus [20]) of the same compound?
A: ≤ 0.1 µg/mL

Q: And the MIC (Staphylococcus aureus [22])?
A: 100 µg/mL (≈ 334 µM)

Q: What about the MIC (Staphylococcus aureus [5]) of the same compound?
A: 50 µg/mL (≈ 167 µM)

Q: What about the MIC (Staphylococcus aureus [6]) of the same compound?
A: 25 µg/mL (≈ 83.5 µM)

Q: What about the MIC (Staphylococcus aureus [7]) of the same compound?
A: 100 µg/mL (≈ 334 µM)

Q: What about the MIC (Staphylococcus aureus [8]) of the same compound?
A: 0.39 µg/mL (≈ 1.3 µM)
